Test results taken from ChEMBL document CHEMBL4007432, “Discovery and characterization of novel CYP1B1 inhibitors based on heterocyclic chalcones: Overcoming cisplatin resistance in CYP1B1-overexpressing lines” (Eur J Med Chem, 2017).

Tests used:
Cytochrome P450 1A2 = biological target: T1, Cytochrome P450 1A2 (Homo sapiens, UniProt P05177); test: Inhibition of human liver CYP1A2 expressed in Saccharomyces cerevisiae YY7 microsomal membranes using CEC as substrate after 10 mins by fluorescence assay; assay type: ADME, Microsomal Membrane
T1 sequence (P05177 whole entry): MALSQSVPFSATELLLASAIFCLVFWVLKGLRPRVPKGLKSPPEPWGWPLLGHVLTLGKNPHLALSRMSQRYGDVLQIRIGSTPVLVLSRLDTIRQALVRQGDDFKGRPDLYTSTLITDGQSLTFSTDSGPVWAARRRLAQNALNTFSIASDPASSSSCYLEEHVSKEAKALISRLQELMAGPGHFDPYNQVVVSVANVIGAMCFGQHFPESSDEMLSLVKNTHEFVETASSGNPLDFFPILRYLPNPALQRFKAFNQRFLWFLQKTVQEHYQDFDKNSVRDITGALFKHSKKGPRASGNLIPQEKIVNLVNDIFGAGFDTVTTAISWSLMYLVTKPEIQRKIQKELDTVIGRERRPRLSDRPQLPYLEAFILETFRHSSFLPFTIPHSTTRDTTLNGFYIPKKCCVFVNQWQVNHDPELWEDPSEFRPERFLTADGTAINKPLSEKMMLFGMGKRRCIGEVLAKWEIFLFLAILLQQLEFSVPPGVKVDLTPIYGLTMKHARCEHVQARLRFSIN
How it was run: (§1)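 Yeast microsomes (YY7 strain carrying human reductase) held 0.5 pmol CYP with an NADP+/glucose-6-phosphate/G6PDH regenerating system in KPi. Fluorogenic substrate per isoform: 7-ER, CEC, EOMCC or DBF. Six serial 1:20 dilutions were tested, DMSO ≤0.5%. Reactions ran 10 min at 37 °C and were stopped with Tris-acetonitrile. Endpoint fluorescence (530/590 nm for resorufin) was fitted by 4-parameter sigmoid. Triplicate, ≥3 experiments.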

Cytochrome P450 1A1 = biological target: T2, Cytochrome P450 1A1 (Homo sapiens, UniProt P04798); test: Inhibition of human liver CYP1A1 expressed in Saccharomyces cerevisiae YY7 microsomal membranes using 7-ethoxyresorufin as substrate after 10 mins by fluorescence assay; assay type: ADME, Microsomal Membrane; how it was run: as §1
T2 sequence (P04798 whole entry): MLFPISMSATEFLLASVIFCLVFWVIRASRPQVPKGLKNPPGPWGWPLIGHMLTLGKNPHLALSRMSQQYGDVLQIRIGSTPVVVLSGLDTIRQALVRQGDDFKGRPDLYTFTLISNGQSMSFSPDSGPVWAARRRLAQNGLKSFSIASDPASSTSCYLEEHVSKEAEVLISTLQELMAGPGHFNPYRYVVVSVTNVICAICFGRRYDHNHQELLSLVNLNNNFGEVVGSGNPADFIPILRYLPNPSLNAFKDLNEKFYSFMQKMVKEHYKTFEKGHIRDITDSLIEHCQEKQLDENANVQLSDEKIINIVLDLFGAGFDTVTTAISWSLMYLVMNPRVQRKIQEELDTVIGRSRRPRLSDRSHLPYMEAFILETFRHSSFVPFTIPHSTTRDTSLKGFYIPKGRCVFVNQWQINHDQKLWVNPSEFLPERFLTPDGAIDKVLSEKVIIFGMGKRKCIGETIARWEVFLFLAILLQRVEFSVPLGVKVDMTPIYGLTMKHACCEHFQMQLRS

Cytochrome P450 1B1 [1] = biological target: T3, Cytochrome P450 1B1 (Homo sapiens, UniProt Q16678); test: Inhibition of human liver CYP1B1 expressed in Saccharomyces cerevisiae YY7 microsomal membranes at 5 to 10 uM using 7-ethoxyresorufin as substrate after 10 mins by fluorescence assay
T3 sequence (Q16678 whole entry): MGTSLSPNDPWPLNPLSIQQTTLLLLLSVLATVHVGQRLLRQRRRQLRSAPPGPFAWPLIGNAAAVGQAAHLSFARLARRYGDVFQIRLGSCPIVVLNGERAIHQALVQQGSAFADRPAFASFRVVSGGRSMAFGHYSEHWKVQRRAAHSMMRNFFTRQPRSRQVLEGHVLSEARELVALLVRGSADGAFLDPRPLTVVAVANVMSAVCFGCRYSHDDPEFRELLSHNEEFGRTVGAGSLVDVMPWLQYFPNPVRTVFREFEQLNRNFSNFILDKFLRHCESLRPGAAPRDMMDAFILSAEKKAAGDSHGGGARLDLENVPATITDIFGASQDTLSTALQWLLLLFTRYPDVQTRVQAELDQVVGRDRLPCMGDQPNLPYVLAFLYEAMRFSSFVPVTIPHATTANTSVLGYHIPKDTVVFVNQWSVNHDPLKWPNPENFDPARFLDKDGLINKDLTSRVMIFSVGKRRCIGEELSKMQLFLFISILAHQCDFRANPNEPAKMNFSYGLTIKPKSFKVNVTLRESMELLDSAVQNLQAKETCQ
How it was run: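 Single-concentration screen on CYP1B1 yeast microsomes at 5 µM (10 µM per methods), with 7-ER under the regenerating-system endpoint format: 10 min at 37 °C. Percentage inhibition versus a DMSO control; each compound tested twice.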

Cytochrome P450 1B1 [2] = biological target: T3, Cytochrome P450 1B1; test: Inhibition of human liver CYP1B1 expressed in Saccharomyces cerevisiae YY7 microsomal membranes using 7-ethoxyresorufin as substrate after 10 mins by fluorescence assay; how it was run: as §1
Cytochrome P450 2C9 = Cytochrome P450 2C9 (Homo sapiens, UniProt P11712); test: Inhibition of human liver CYP2C9 expressed in Saccharomyces cerevisiae YY7 microsomal membranes using DBF as substrate after 10 mins by fluorescence assay; assay type: ADME, Microsomal Membrane
Sequence of Cytochrome P450 2C9 (P11712 whole entry): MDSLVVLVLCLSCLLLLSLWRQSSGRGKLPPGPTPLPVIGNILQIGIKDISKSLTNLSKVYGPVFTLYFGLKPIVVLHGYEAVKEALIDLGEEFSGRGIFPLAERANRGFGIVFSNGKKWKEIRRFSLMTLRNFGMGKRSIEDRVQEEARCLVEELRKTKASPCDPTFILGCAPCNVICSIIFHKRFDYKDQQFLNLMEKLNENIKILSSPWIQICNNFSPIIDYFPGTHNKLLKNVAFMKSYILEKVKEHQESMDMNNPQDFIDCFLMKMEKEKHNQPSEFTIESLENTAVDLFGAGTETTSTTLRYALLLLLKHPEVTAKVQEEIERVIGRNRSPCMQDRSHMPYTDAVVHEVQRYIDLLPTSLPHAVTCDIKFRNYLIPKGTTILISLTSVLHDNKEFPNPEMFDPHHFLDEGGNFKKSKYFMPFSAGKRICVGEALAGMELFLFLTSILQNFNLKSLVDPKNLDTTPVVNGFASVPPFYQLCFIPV

Cytochrome P450 2C19 = Cytochrome P450 2C19 (Homo sapiens, UniProt P33261); test: Inhibition of human liver CYP2C19 expressed in Saccharomyces cerevisiae YY7 microsomal membranes using DBF as substrate after 10 mins by fluorescence assay; assay type: ADME, Microsomal Membrane
Sequence of Cytochrome P450 2C19 (P33261 whole entry): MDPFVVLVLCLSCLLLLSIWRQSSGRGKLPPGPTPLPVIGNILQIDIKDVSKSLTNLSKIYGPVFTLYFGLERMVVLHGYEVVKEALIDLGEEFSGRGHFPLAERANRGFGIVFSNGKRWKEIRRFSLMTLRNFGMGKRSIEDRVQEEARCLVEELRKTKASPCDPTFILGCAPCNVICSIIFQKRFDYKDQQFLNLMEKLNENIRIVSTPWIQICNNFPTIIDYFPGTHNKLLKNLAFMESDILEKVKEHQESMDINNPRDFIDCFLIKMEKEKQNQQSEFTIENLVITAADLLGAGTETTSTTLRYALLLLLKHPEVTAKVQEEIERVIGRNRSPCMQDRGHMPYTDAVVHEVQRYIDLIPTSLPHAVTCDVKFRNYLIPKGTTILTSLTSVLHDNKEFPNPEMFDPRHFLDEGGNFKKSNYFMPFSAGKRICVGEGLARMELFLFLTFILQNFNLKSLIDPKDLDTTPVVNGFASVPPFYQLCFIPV

Cytochrome P450 3A4 = Cytochrome P450 3A4 (Homo sapiens, UniProt P08684); test: Inhibition of human liver CYP3A4 expressed in Saccharomyces cerevisiae YY7 microsomal membranes using DBF as substrate after 10 mins by fluorescence assay; assay type: ADME, Microsomal Membrane
Sequence of Cytochrome P450 3A4 (P08684 whole entry): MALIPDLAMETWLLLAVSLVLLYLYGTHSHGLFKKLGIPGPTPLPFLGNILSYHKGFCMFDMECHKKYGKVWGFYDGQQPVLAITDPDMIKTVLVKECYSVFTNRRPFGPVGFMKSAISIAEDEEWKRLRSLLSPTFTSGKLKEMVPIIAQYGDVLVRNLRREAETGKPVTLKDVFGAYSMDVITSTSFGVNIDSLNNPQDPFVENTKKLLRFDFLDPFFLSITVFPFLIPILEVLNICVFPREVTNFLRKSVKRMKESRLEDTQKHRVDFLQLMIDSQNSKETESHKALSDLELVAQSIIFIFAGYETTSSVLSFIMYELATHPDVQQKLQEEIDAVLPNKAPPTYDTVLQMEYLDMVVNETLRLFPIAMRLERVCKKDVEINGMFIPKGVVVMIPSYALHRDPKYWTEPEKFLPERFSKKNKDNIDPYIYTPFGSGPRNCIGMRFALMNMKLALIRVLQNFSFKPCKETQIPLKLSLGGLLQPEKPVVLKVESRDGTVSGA

Cytochrome P450 2D6 = Cytochrome P450 2D6 (Homo sapiens, UniProt P10635); test: Inhibition of human liver CYP2D6 expressed in Saccharomyces cerevisiae YY7 microsomal membranes using EOMCC as substrate after 10 mins by fluorescence assay; assay type: ADME, Microsomal Membrane; how it was run: as §1
Sequence of Cytochrome P450 2D6 (P10635 whole entry): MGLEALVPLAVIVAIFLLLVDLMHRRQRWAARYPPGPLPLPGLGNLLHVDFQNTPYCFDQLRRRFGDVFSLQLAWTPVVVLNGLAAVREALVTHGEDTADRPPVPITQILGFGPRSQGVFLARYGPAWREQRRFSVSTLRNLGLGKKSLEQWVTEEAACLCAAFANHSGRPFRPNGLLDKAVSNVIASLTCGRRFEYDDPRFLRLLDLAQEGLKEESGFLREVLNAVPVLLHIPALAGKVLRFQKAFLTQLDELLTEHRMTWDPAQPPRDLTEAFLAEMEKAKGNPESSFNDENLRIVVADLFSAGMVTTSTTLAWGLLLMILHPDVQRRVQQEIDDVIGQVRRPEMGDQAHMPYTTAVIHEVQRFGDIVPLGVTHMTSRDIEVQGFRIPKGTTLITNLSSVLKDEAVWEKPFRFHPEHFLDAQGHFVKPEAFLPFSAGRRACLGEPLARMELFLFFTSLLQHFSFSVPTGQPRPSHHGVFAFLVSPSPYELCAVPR

Structure (SMILES)	IC50 (Cytochrome P450 1A2) [nM]	IC50 (Cytochrome P450 1A1) [nM]	inhibition (INH) (Cytochrome P450 1B1 [1])	IC50 (Cytochrome P450 1B1 [2]) [nM]	IC50 (Cytochrome P450 2C9) [nM]	IC50 (Cytochrome P450 2C19) [nM]	IC50 (Cytochrome P450 3A4) [nM]	IC50 (Cytochrome P450 2D6) [nM]
O=C(/C=C/c1cccnc1)c1cccc2ccccc12	214	958	Active	23	> 20000	> 20000	6000	1300
COc1ccc(C(=O)/C=C/c2cccnc2)cc1	2400	3600	Active	525	–	–	–	–
COc1ccc(/C=C/C(=O)c2cccnc2)cc1OC	258	1400	Active	19	> 20000	> 20000	53000	1100
O=C(/C=C/c1cccnc1)c1cc2ccccc2c2ccccc12	669	58	Active	133	–	–	–	–
O=C(/C=C/c1cccnc1)c1ccc2ccccc2c1	636	349	Active	15	> 20000	> 20000	28000	4400
COc1cccc(C(=O)/C=C/c2cccnc2)c1	480	3500	Active	130	–	–	–	–
COc1ccc(C(=O)/C=C/c2cccnc2)c(OC)c1OC	176	5300	Active	137	–	–	–	–
COc1cc(/C=C/C(=O)c2cccnc2)cc(OC)c1OC	515	288	Active	349	–	–	–	–
O=C(/C=C/c1cccnc1)c1ccc2ccc3cccc4ccc1c2c34	2100	2200	Active	162	–	–	–	–
O=C(/C=C/c1cccnc1)c1ccc2ccc3ccccc3c2c1	1000	122	Active	48	> 20000	> 20000	26000	12000
O=C(/C=C/c1cccnc1)c1ccc(-c2ccccc2)cc1	2300	17000	Active	189	–	–	–	–

More lines, in order of falling IC50 (Cytochrome P450 1A2), values ahead:

IC50 (Cytochrome P450 1A2) [nM]	IC50 (Cytochrome P450 1A1) [nM]	inhibition (INH) (Cytochrome P450 1B1 [1])	IC50 (Cytochrome P450 1B1 [2]) [nM]	IC50 (Cytochrome P450 2C9) [nM]	IC50 (Cytochrome P450 2C19) [nM]	IC50 (Cytochrome P450 3A4) [nM]	IC50 (Cytochrome P450 2D6) [nM]	Structure (SMILES)
4700	31800	Active	77	> 20000	> 20000	11100	8200	O=C(/C=C/c1ccccc1)c1cccnc1
2900	25000	Active	466	–	–	–	–	O=C(/C=C/c1cccc(O)c1)c1cccnc1
1700	2600	Active	112	–	–	–	–	COc1ccc(/C=C/C(=O)c2cccnc2)cc1O
1500	1500	Active	29	> 20000	> 20000	12000	14000	O=C(/C=C/c1ccc2c(c1)OCO2)c1cccnc1
860	11800	Active	120	–	–	–	–	O=C(/C=C/c1ccc(F)c(F)c1)c1cccnc1
752	10500	Active	32	> 20000	> 20000	1280	1000	COc1cccc(/C=C/C(=O)c2cccnc2)c1
705	3100	Active	176	–	–	–	–	COc1ccc(C(=O)/C=C/c2cccnc2)cc1OC
624	2000	Active	96	> 20000	> 20000	15000	10200	O=C(/C=C/c1ccc(Cl)c(Cl)c1)c1cccnc1
432	1500	Active	93	> 20000	> 20000	11000	7700	COc1ccc(C(=O)/C=C/c2cccnc2)c(OC)c1
306	879	Active	106	–	–	–	–	COc1cc(OC)cc(C(=O)/C=C/c2cccnc2)c1
300	907	Active	187	–	–	–	–	O=C(/C=C/c1ccncc1)c1ccc2ccccc2c1
238	3400	Active	59	> 20000	> 20000	12500	10600	O=C(/C=C/c1cccnc1)c1cccc(Cl)c1
220	4700	Active	15	> 20000	> 20000	1520	1740	COc1ccccc1/C=C/C(=O)c1cccnc1
168	297	Active	31	> 20000	> 20000	11800	8800	COc1ccc(/C=C/C(=O)c2cccnc2)c(OC)c1OC
162	2600	Active	64	> 20000	> 20000	14000	8000	O=C(/C=C/c1cccnc1)c1cccc(Br)c1
